Assay results as given in ChEMBL document CHEMBL4706486, “Usnic acid derivatives as tau-aggregation and neuroinflammation inhibitors” (Eur J Med Chem, 2020).
Active and inactive are the calls of the source. No cut-off for these calls is given here.

Tests used:
Homo sapiens [1] = species: Homo sapiens; assay: Inhibition of acetyl-PHF6 amide self-aggregation (unknown origin) in pH 7.4 phosphate buffer at 10 uM and 25 degreeC measured every 1 min for 120 mins under shaking condition by ThT fluorescence assay relative to control
Summary of the method: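 AcPHF6 dissolved in HFIP, dried overnight, 1 mM water stock used at once. Final 100 μM peptide, 20 μM ThT, 10 μM compound (≤0.1% DMSO) in 50 mM phosphate buffer pH 7.4, 25 °C. Ex 440/em 490 nm read each minute for 120 min, 10 s shaking (400 rpm) before each read. Inhibition from mean signal at 50–60 min; ≥3 wells; mean ± SD of three experiments; DMSO negative control.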

Homo sapiens [2] = species: Homo sapiens; assay: Inhibition of acetyl-PHF6 amide self-aggregation (unknown origin) in pH 7.4 phosphate buffer assessed as decrease in absorbance intensity at 10 uM and 25 degreeC measured immediately after 10 sec vibration per minute for 120 mins under shaking condition by circular dichroism spectroscopy
Summary of the method: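 Fresh samples of 100 μM AcPHF6 with 10 μM compound (≤0.1% DMSO) in 50 mM phosphate buffer pH 7.4. 10 s vibration per minute at 25 °C over 120 min. Spectra 260–200 nm, 1 mm quartz cell, 1 nm bandwidth, 50 nm/min scan. Solvent and compound contributions subtracted, converted to Δε per residue, Savitzky-Golay smoothed.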

Homo sapiens [3] = species: Homo sapiens; assay: Inhibition of acetyl-PHF6 amide self-aggregation (unknown origin) in pH 7.4 phosphate buffer assessed as absence of fibrillar material at 20 uM and 25 degreeC measured after 10 mins by phosphotungstic acid staining based TEM analysis
Homo sapiens [4] = species: Homo sapiens; assay: Inhibition of acetyl-PHF6 amide self-aggregation (unknown origin) in pH 7.4 phosphate buffer assessed as appearance of dot like structure with <5 nm at 20 uM and 25 degreeC measured after 10 mins by phosphotungstic acid staining based TEM analysis
[5] = molecular target: Microtubule-associated protein tau (Homo sapiens) (UniProt P10636); assay: Inhibition of heparin-induced recombinant full length His-tagged 2N4R tau self-aggregation (unknown origin) expressed in Escherichia coli BL21 (DE3) at 10 uM measured after 6 mins by ThT fluorescence assay
Microtubule-associated protein tau (Homo sapiens), sequence (P10636 whole entry): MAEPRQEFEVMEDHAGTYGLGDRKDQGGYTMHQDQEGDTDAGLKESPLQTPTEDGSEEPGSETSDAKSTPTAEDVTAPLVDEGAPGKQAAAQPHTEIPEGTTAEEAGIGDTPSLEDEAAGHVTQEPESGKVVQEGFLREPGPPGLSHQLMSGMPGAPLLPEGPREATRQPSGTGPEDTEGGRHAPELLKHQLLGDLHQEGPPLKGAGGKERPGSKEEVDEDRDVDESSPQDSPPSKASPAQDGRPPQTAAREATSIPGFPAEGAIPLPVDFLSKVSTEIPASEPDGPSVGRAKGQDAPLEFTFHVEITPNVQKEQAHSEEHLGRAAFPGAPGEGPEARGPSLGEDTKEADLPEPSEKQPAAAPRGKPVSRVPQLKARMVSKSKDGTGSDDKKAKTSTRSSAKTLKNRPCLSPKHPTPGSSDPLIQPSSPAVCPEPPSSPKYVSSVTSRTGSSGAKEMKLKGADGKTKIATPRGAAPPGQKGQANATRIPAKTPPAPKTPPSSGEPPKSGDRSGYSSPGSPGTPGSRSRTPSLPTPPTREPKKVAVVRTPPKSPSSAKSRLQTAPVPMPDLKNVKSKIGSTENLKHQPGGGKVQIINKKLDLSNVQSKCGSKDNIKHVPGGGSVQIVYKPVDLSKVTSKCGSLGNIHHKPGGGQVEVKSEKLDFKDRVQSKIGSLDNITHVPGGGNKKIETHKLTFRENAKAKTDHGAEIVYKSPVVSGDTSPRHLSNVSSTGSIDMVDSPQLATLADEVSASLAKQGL
Summary of the method: (§1)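 His-tagged full-length 2N4R tau from E. coli BL21(DE3) (pET-28a, 1 mM IPTG, 37 °C), BCA-quantified, stored −80 °C. 10 μM tau with 10 μM compound and 1 mM DTT in 1× PBS at 37 °C, aggregation started with 10 μM heparin (MW 6117), 10 μM ThT. Ex 440/em 490 nm, read every 4 min with 2 min shaking (600 rpm) before reading.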

[6] = molecular target: Microtubule-associated protein tau (Homo sapiens) (UniProt P10636); assay: Inhibition of heparin-induced recombinant full length His-tagged 2N4R tau self-aggregation (unknown origin) expressed in Escherichia coli BL21 (DE3) assessed as reduction in aggregate formation at 10 uM measured after 6 mins by ThT fluorescence assay relative to control; summary of the method: as §1
SH-SY5Y = assay: Cytotoxicity against human SH-SY5Y cells assessed as reduction in cell survival at 30 uM measured after 24 hrs by MTT assay; format: cell-based
Summary of the method: (§2)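 Cells in high-glucose DMEM with 10% FBS, 5% CO₂, 37 °C, seeded 3000–5000/well, exposed to compound 24 h. MTT (0.5 mg/mL) 4 h, formazan dissolved in DMSO, absorbance 570 nm (reference 630 nm). Viability as percent of untreated control; mean ± SD, three independent experiments.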

L02 = assay: Cytotoxicity against human L02 cells assessed as effect on cell viability at <=40 uM measured after 24 hrs by MTT assay; format: cell-based; settings: l02, 24 h; summary of the method: as §2
BV-2 [7] = assay: Cytotoxicity against mouse BV-2 cells at 20 uM measured after 24 hrs by MTT assay; format: cell-based; settings: bv-2, 24 h; summary of the method: as §2
BV-2 [8] = assay: Antiinflammatory activity in mouse BV-2 cells assessed as inhibition of LPS-induced NO production at 10 uM pretreated with compound for 1 hr followed by LPS stimulation and measured after 18 hrs by Griess assay relative to control; format: functional; settings: time 19 hrs
Summary of the method: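 BV2 microglia grown in high-glucose DMEM with 10% FBS, seeded at 3 × 10^4 cells/well, preincubated with compound 1 h, then LPS (final 1 µg/ml) for 18 h. Supernatant mixed with equal volume Griess reagent, 10 min at 25 °C, absorbance 540 nm. Inhibition = (F_L−F_C)/(F_L−F₀) × 100. Mean ± SD, three independent experiments.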

[9] = Acute toxicity in Sprague-Dawley rat model of OA-induced dementia assessed as mortality at 5 to 10 mg/kg, ip administered for 7 days; format: organism-based; settings: in vivo, 168 h, dose 5-10 mg/kg, time 7 day
Summary of the method: (§3)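 Adult male SD rats (260-280 g), n = 8 per group. Compound given ip at 5 or 10 mg/kg daily for 7 days in saline with 8% DMSO and 1% Tween-80 cosolvent; controls got vehicle. Okadaic acid (300 ng in 1.5 μL saline) then injected stereotaxically into right dorsal hippocampus under isoflurane, and ip dosing continued 7 more days. Body weight recorded throughout; swimming speed recorded in Morris water maze.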

Rattus norvegicus [10] = assay: Cognitive enhancing effect in Sprague-Dawley rat model of OA-induced dementia assessed as average escape latency time to hidden platform at 5 to 10 mg/kg, ip administered for 7 days by Morris water maze test (reference value: 12.5 to 37.2 sec); format: functional; settings: dose 5-10 mg/kg; time 7 day
Summary of the method: (§4)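 Male SD rats (n = 8/group), ip dosing at 5 or 10 mg/kg in saline with 8% DMSO and 1% Tween-80 for 7 days, then OA (300 ng in 1.5 μL saline) microinjected into right dorsal hippocampus. Dosing continued 7 days after OA. Morris water maze: 5 training days recording escape latency, distance and swim speed; day-6 probe trial, platform removed, 60 s search, quadrant time and crossings counted. Two-way ANOVA versus model; SEM.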

[11] = Toxicity in Sprague-Dawley rat model of OA-induced dementia assessed as effect on swimming speed at 5 to 10 mg/kg, ip administered for 7 days; format: organism-based; settings: in vivo, 168 h, dose 5-10 mg/kg, time 7 day; summary of the method: as §3
Rattus norvegicus [12] = assay: Cognitive enhancing effect in Sprague-Dawley rat model of OA-induced dementia assessed as increase in time spent in virtual platform quadrant at 10 mg/kg, ip administered for 7 days by Morris water maze test; format: functional, organism-based; settings: time 7.0 day; summary of the method: as §4
Rattus norvegicus [13] = assay: Cognitive enhancing effect in Sprague-Dawley rat model of OA-induced dementia assessed as increase in number of platform crossing at 10 mg/kg, ip administered for 7 days by Morris water maze test; format: functional, organism-based; settings: time 7.0 day; summary of the method: as §4
[14] = Acute toxicity in Sprague-Dawley rat model of OA-induced dementia assessed as effect on body weight at 5 to 10 mg/kg, ip administered for 14 days; settings: in vivo, 336 h

CC(=O)c1c(O)c(C)c(O)c2c1OC1=Cc3c(c(C)nn3-c3ccc(C(=O)O)cc3)C(=O)[C@@]12C
inhibition (Homo sapiens [1]): 51.7% | inhibition (Homo sapiens [2]): Active | inhibition (Homo sapiens [3]): Active | inhibition (Homo sapiens [4]): Active | inhibition [5]: Active | inhibition [6]: 50% | Activity (SH-SY5Y): Toxic | Activity (L02): Non-Toxic | Activity (BV-2 [7]): Non-Toxic | inhibition at 10 µM (BV-2 [8]): 41% | Activity [9]: Non-Toxic | Time (Rattus norvegicus [10]): 18.5 s | Activity [11]: Non-Toxic | Activity (Rattus norvegicus [12]): Active | Activity (Rattus norvegicus [13]): Active | Activity [14]: Non-Toxic
